Like-named read-outs stand apart in the source and are kept apart here.
Legend:
[1] = test system: A-673 Ewing sarcoma cell line; test: DIMSCAN in vitro testing, 96 h; type: cell-based; conditions: for IC50: Homo sapiens, A673, 96 h
Procedure, shortened: (§1)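 Neuroblastoma and Ewing sarcoma lines, STR-verified and maintained as in the originators' reports. Exposed for 96 h to test compound (DMSO stock diluted in medium) at 1 nM–10 μM. Viable cells quantified by fluorescein diacetate fluorescence with DIMSCAN digital image microscopy. Absolute IC50 = concentration giving 50% growth inhibition vs controls. Relative IC50 = concentration giving 50% of the maximum inhibitory effect.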

[2] = test system: TC-71 Ewing sarcoma cell line; test: DIMSCAN in vitro testing, 96 h; type: cell-based; conditions: for IC50: TC-71, 96 h
Procedure, shortened: as §1

[3] = test system: SK-N-MC Ewing sarcoma cell line; test: DIMSCAN in vitro testing, 96 h; type: cell-based; conditions: for IC50: Homo sapiens, 96 h
Procedure, shortened: as §1

[4] = test system: CHLA-56 Ewing sarcoma cell line; test: DIMSCAN in vitro testing, 96 h; type: cell-based
Procedure, shortened: as §1

[5] = test system: CHLA-136 neuroblastoma cell line; test: DIMSCAN in vitro testing, 96 h; type: cell-based; conditions: for IC50: Neuroblastoma cell, 96 h
Procedure, shortened: as §1

[6] = test system: NB-1643 neuroblastoma cell line; test: DIMSCAN in vitro testing, 96 h; type: cell-based; conditions: for IC50: NB-1643, 96 h
Procedure, shortened: as §1

[7] = test system: NB-SD Neuroblastoma xenograft; type: in vivo, mice
Procedure, shortened: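 Female CB17 scid mice bearing subcutaneous tumors, 10 per group. Dosed by oral gavage twice daily, 5 days weekly for 6 weeks, at 20.8, 10.4, 5.2 or 2.6 mg/kg, in 10% 2-hydroxypropyl-β-cyclodextrin/1% sodium bicarbonate. Event = quadrupled tumor volume; EFS by Kaplan–Meier, exact log-rank test. Per-mouse scores PD/SD/PR (≥50% regression)/CR (<0.10 cm3)/MCR; group median reported. PR, CR and MCR count as objective responses.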

[8] = test system: ALL-19 ALL B-precursor xenograft; test: ALL xenograft; type: in vivo, mice
Procedure, shortened: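 Female NOD/scid mice inoculated intravenously with leukemia cells, 8 per group. Test compound suspended in 10% 2-hydroxypropyl-β-cyclodextrin/1% sodium bicarbonate in water. Given by oral gavage twice daily, 5 days weekly for 3 weeks, at 20.8, 10.4, 5.2 or 2.6 mg/kg. Blood %hCD45 of leukocytes tracked; event = hCD45 reaching 25%. EFS by Kaplan–Meier, exact log-rank vs controls. Median group response from individual scores.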

Q: `COc1cc(Nc2ncc3c(n2)-c2ccc(Cl)cc2C(c2c(F)cccc2OC)=NC3)ccc1C(=O)O` [MLN8237] was tested. Which Ymin ([1]; A-673, minimum T/C) did it give?
A: 13.1%

Q: And the IC50 ([1]; read-out: Absolute IC50)?
A: 32 nM

Q: What about the IC50 ([1]; read-out: Relative IC50) of the same compound?
A: 30 nM

Q: And the IC50 ([2]; read-out: Absolute IC50)?
A: 102 nM

Q: And the IC50 ([2]; read-out: Relative IC50)?
A: 100 nM

Q: And the Ymin ([2]; TC-71, minimum T/C)?
A: 10.0%

Q: What about the IC50 ([3]; read-out: Absolute IC50) of the same compound?
A: 72 nM

Q: And the IC50 ([3]; read-out: Relative IC50)?
A: 66 nM

Q: What about the Ymin ([3]; minimum T/C) of the same compound?
A: 2.8%

Q: And the IC50 ([4]; 96 h)?
A: > 10000 nM

Q: What about the Ymin ([4]; CHLA-56, minimum T/C) of the same compound?
A: 48.1%

Q: What about the Ymin ([5]; CHLA-136, minimum T/C) of the same compound?
A: 10.4%

Q: And the IC50 ([5]; read-out: Absolute IC50)?
A: 39 nM

Q: What about the IC50 ([5]; read-out: Relative IC50) of the same compound?
A: 36 nM

Q: And the IC50 ([6]; read-out: Absolute IC50)?
A: 37 nM

Q: What about the IC50 ([6]; read-out: Relative IC50) of the same compound?
A: 32 nM

Q: What about the Ymin ([6]; NB-1643, minimum T/C) of the same compound?
A: 10.2%

Q: What about the “EFS T/C” value ([7]; 2.6 mg/kg) of the same compound?
A: 1.6

Q: And the EFS activity ([7]; 2.6 mg/kg)?
A: Low

Q: And the “Estimate of median time to event” value ([7]; 2.6 mg/kg)?
A: 15.2 days

Q: What about the Median group response ([7]; 2.6 mg/kg) of the same compound?
A: PD1 (if the TGD value ≤1.5, that mouse was considered PD1)

Q: What about the Response activity ([7]; 2.6 mg/kg) of the same compound?
A: Low

Q: What about the “Tumor volume T/C” value ([7]; 2.6 mg/kg) of the same compound?
A: 0.59

Q: And the “Median RTV/hCD45 at end of study” value ([7]; 2.6 mg/kg)?
A: >4

Q: And the “EFS T/C” value ([7]; 5.2 mg/kg)?
A: 2.2

Q: And the EFS activity ([7]; 5.2 mg/kg)?
A: Int

Q: And the “Estimate of median time to event” value ([7]; 5.2 mg/kg)?
A: 20.9 days

Q: What about the Median group response ([7]; 5.2 mg/kg) of the same compound?
A: PD2 (if the TGD value >1.5, the mouse was considered PD2)

Q: And the Response activity ([7]; 5.2 mg/kg)?
A: Int

Q: What about the “Tumor volume T/C” value ([7]; 5.2 mg/kg) of the same compound?
A: 0.60

Q: And the “Median RTV/hCD45 at end of study” value ([7]; 5.2 mg/kg)?
A: >4

Q: What about the “EFS T/C” value ([7]; 10.4 mg/kg) of the same compound?
A: 3.9

Q: What about the EFS activity ([7]; 10.4 mg/kg) of the same compound?
A: Int

Q: What about the “Estimate of median time to event” value ([7]; 10.4 mg/kg) of the same compound?
A: 37.5 days

Q: And the Median group response ([7]; 10.4 mg/kg)?
A: PD2 (if the TGD value >1.5, the mouse was considered PD2)

Q: And the Response activity ([7]; 10.4 mg/kg)?
A: Int

Q: And the “Tumor volume T/C” value ([7]; 10.4 mg/kg)?
A: 0.50

Q: And the “Median RTV/hCD45 at end of study” value ([7]; 10.4 mg/kg)?
A: >4

Q: And the “EFS T/C” value ([7]; 20.8 mg/kg)?
A: >4.4

Q: And the EFS activity ([7]; 20.8 mg/kg)?
A: High

Q: What about the Response activity ([7]; 20.8 mg/kg) of the same compound?
A: Int

Q: What about the “Tumor volume T/C” value ([7]; 20.8 mg/kg) of the same compound?
A: 0.47

Q: What about the “Median RTV/hCD45 at end of study” value ([7]; 20.8 mg/kg) of the same compound?
A: 0.9

Q: What about the “EFS T/C” value ([8]; 2.6 mg/kg) of the same compound?
A: 1.0

Q: And the EFS activity ([8]; 2.6 mg/kg)?
A: Low

Q: And the “Estimate of median time to event” value ([8]; 2.6 mg/kg)?
A: 2.6 days

Q: And the Median group response ([8]; 2.6 mg/kg)?
A: PD1 (if the TGD value ≤1.5, that mouse was considered PD1)

Q: And the Response activity ([8]; 2.6 mg/kg)?
A: Low

Q: And the “Median RTV/hCD45 at end of study” value ([8]; 2.6 mg/kg)?
A: >25%

Q: And the “EFS T/C” value ([8]; 5.2 mg/kg)?
A: 9.2

Q: What about the EFS activity ([8]; 5.2 mg/kg) of the same compound?
A: Int

Q: What about the “Estimate of median time to event” value ([8]; 5.2 mg/kg) of the same compound?
A: 22.9 days

Q: And the Median group response ([8]; 5.2 mg/kg)?
A: PD2 (if the TGD value >1.5, the mouse was considered PD2)

Q: What about the Response activity ([8]; 5.2 mg/kg) of the same compound?
A: Int

Q: And the “Median RTV/hCD45 at end of study” value ([8]; 5.2 mg/kg)?
A: >25%

Q: And the “EFS T/C” value ([8]; 10.4 mg/kg)?
A: 14.9

Q: And the EFS activity ([8]; 10.4 mg/kg)?
A: Int

Q: And the “Estimate of median time to event” value ([8]; 10.4 mg/kg)?
A: 37.2 days

Q: And the Response activity ([8]; 10.4 mg/kg)?
A: High

Q: What about the “Median RTV/hCD45 at end of study” value ([8]; 10.4 mg/kg) of the same compound?
A: >25%

Q: And the “EFS T/C” value ([8]; 20.8 mg/kg)?
A: 16.8

Q: What about the EFS activity ([8]; 20.8 mg/kg) of the same compound?
A: Int

Q: What about the “Estimate of median time to event” value ([8]; 20.8 mg/kg) of the same compound?
A: 41.8 days

Q: And the Response activity ([8]; 20.8 mg/kg)?
A: High

Q: What about the “Median RTV/hCD45 at end of study” value ([8]; 20.8 mg/kg) of the same compound?
A: >25%
